Test [1] deals with Rattus norvegicus. The test is described as follows: Antiinflammatory activity against carrageenan-induced foot edema in rat after oral administration of 20 mg/kg; IA=Inactive. Set-up: dose 20 mg/kg. It is filed as functional, organism-based. Background: Carrageenan injected into the paw causes an acute inflammation.
The test system of test [2] is Mus musculus. Briefly: Analgesic activity against acetic acid induced writhing test in mouse after peroral administration. Type of test: functional. The following applies: Mus musculus, po; read-out: ED50.
The subject of test [3] is Rattus norvegicus. The test is described as follows: Anti-arthritis activity against adjuvant-induced arthritis in rats after peroral administration. It is filed as functional. The following applies: Rattus norvegicus, po; read-out: ED50. In a few lines:
(§1)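 Groups of five male Lewis rats, 40–50 days old, given intraplantar injection in right hind paw of 0.6 mg Mycobacterium butyricum in 0.1 mL Bayol 55. Drug given in food from adjuvant day to day 17. Injected and noninjected hind paw volumes measured day 17 against normal controls. ED50 by least-squares curve fitting or Litchfield–Wilcoxon probit.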

Test [4] concerns Mus musculus. The test is described as follows: Analgesic activity against acetic acid induced writhing test in mouse administered po at 100 mg/kg; IA=Inactive. The arrangement: dose 100 mg/kg. It is filed as functional, organism-based. In a few lines: (§2)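 Female mice (20–22 g), groups of 10, fasted 7 h; drug given orally 30 min before intraperitoneal injection of 0.2 mL 1% aqueous acetic acid. Stretching/writhing movements counted from minute 5 to 20 after irritant.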

Test [5] has as its system Rattus norvegicus. Briefly: Antiarthritis activity against adjuvant-induced arthritis in rats after peroral administration at 15 mg/kg; IA=Inactive. Set-up: dose 15 mg/kg. Type of test: functional, organism-based. Put shortly:
as §1

The subject of test [6] is Rattus norvegicus. Briefly: Antiinflammatory activity against carrageenan-induced foot edema in rat after peroral administration of 100 mg/kg; IA=Inactive. It is filed as functional, organism-based. Set-up: dose 100 mg/kg.
The test system of test [7] is Mus musculus. The test is described as follows: Analgesic activity against acetic acid induced writhing test in mouse after peroral administration at 100 mg/kg; IA=Inactive. In general terms: An intraperitoneal irritant provokes the stretching counted in writhing tests.
Test [8] concerns Rattus norvegicus. Briefly: Antiarthritis activity against adjuvant-induced arthritis in rats at 25 mg/kg; IA=Inactive. It is filed as functional, organism-based. Set-up: dose 25 mg/kg.
The test system of test [9] is Mus musculus. Briefly: Analgesic activity against acetic acid induced writhing test in mouse after peroral administration at 25 mg/kg; IA=Inactive. Type of test: functional, organism-based. The arrangement: dose 25 mg/kg. In a few lines: as §2
The next test addresses T1, Cyclooxygenase (Bos taurus, UniProt O62664+O62698).
T1 sequence (O62664 whole entry): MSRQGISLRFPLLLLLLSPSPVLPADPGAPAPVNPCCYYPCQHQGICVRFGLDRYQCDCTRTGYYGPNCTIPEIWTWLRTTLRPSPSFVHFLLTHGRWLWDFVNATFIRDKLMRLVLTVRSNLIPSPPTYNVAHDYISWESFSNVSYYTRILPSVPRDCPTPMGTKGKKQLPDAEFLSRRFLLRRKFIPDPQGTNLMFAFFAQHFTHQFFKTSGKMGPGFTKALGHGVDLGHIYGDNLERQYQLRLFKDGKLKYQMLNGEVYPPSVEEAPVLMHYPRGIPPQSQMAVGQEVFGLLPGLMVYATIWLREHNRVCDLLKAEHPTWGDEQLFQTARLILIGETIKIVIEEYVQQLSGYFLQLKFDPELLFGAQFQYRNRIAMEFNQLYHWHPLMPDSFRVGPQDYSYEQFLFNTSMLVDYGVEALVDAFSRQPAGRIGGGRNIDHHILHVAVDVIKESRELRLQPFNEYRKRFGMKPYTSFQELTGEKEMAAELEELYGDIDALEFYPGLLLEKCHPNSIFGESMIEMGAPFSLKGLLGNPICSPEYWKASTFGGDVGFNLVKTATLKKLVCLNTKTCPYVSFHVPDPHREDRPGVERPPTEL
T1 sequence (O62698 whole entry): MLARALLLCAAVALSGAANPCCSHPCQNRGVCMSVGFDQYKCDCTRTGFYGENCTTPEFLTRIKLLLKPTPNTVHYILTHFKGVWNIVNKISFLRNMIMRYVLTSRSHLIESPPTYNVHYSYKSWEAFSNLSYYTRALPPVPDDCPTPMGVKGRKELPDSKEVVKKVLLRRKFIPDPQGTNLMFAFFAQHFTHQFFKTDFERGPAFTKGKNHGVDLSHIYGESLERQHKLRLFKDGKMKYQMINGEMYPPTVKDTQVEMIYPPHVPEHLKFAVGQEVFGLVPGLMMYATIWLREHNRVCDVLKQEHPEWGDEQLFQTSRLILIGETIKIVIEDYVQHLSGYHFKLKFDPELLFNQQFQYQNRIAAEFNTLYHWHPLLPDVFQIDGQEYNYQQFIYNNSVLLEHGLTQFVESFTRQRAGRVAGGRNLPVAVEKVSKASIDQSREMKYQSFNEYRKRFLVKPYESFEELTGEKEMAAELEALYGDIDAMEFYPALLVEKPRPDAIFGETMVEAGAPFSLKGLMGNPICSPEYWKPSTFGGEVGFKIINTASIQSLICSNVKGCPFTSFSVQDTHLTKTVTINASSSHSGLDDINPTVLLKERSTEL
Briefly: Inhibition of bovine Prostaglandin G/H synthase in seminal vesicle microsomes in vitro.

Test [10] concerns Rattus norvegicus. Briefly: Antiinflammatory activity against carrageenan-induced foot edema in rat after peroral administration. It is filed as functional. Conditions: po. Put shortly: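 Groups of eight male Sprague-Dawley rats (150–180 g) dosed orally at the time of subplantar injection of 0.5 mg carrageenin. Paw volume difference measured before and 5 h after injection. Expressed as ED40, estimated graphically or by Litchfield–Wilcoxon probit analysis.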

Test [11] addresses T2, Polyunsaturated fatty acid 5-lipoxygenase (Rattus norvegicus, UniProt P12527).
T2 sequence (P12527 whole entry): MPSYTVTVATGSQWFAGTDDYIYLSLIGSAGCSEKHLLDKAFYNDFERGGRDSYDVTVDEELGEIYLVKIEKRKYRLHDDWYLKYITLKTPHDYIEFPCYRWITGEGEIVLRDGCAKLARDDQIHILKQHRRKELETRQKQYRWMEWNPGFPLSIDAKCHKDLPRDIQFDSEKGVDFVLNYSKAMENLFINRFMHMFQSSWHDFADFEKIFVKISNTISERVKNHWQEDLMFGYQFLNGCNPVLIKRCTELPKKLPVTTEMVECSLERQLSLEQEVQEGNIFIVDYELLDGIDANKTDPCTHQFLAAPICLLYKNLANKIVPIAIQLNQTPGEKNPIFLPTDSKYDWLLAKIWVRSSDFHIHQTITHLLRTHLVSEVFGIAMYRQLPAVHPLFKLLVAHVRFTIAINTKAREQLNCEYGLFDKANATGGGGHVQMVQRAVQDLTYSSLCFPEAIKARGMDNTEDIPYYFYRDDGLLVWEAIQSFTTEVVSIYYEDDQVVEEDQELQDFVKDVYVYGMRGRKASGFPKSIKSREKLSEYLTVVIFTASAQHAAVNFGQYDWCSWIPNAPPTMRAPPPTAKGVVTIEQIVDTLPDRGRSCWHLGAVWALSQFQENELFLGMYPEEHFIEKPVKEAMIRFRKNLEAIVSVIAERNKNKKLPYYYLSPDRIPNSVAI
The test is described as follows: Inhibition of 5-lipoxygenase from rat peritoneal neutrophils in vitro.

Test [12] has as its system Rattus norvegicus. Briefly: Ulcerogenic effect after oral administration (intestinal ulcer). It is filed as functional. In a few lines:
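Nonfasted male rats (150–180 g) killed 24 h after oral dosing, and intestinal ulcers scored. Ulceration index = (mean degree × rats with ulcers / rats) × 100. ED100 (index 100) determined graphically.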

Test [13] concerns Rattus norvegicus. The test is described as follows: Ulcerogenic effect after oral administration (gastric ulcer). Type of test: functional. Put shortly:
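Groups of eight female rats (120–150 g), fasted 24 h, dosed orally; killed 7 h later and stomachs scored. Ulceration index = (mean ulcer degree × rats with ulcers / number of rats) × 100, ulcers being scores above 0.5. ED100 (index 100, max 300) read graphically.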

The subject of test [14] is Mus musculus. Briefly: Analgesic activity against acetic acid induced writhing test in mouse after peroral administration of 100 mg/kg; IA=Inactive. It is filed as functional, organism-based. The arrangement: dose 100 mg/kg. Put shortly:
as §2

In test [15] the test system is Mus musculus. Briefly: Analgesic activity against acetic acid induced writhing test in mouse after peroral administration at 100 mg/kg; IA=Inactive. It is filed as functional, organism-based. Set-up: dose 100 mg/kg. Put shortly:
as §2

The results in this text go back to ChEMBL document CHEMBL1124161, “4-Hydroxy-3-quinolinecarboxamides with antiarthritic and analgesic activities” (J Med Chem, 1988).

The structures appear in SMILES notation. pIC50: −log10 of the molar value. Activity calls are given as the source filed them. The rule behind the calls is not given here. A value given as a limit tells only on which side of the number the result lay.

Broadly, the ED50 is the dose at which the effect has come halfway, by size or by number of responders. For orientation: IC50 means the midpoint of a concentration-inhibition curve. Lower therefore signals inhibition by little substance. By pIC50 is commonly meant the negative decadic logarithm of the IC50, by convention in mol/L.

With `O=C(Nc1nccs1)c1c(-c2ccccc2)nc2c(C(F)(F)F)cccc2c1O`, the ED50 entry in the test with Rattus norvegicus [1] is “inactive”. For the same molecule, in the test on Mus musculus [2], the ED50 turned out to be 50 mg/kg.

Turning to `CCC(=O)OC(c1nc2c(C(F)(F)F)cccc2c(O)c1C(=O)Nc1ccccn1)C(C)C` (stereo not drawn), the ED50 with Rattus norvegicus [3] is 5 mg/kg. Further, the ED50 entry with Mus musculus [4] is “inactive”.

On to `CCCCc1nc2c(C(F)(F)F)cccc2c(O)c1C(=O)Nc1nccs1`, for which the ED50 entry with Rattus norvegicus [1] was “inactive”. For the same molecule, the ED50 in the test with Mus musculus [2] is 50 mg/kg.

On to `C[C@@H](N)c1nc2c(C(F)(F)F)cccc2c(O)c1C(=O)Nc1nccs1`, for which the ED50 entry in the test on Rattus norvegicus [5] was “inactive”. For the same molecule, the ED50 in the test on Mus musculus [2] was over 100 mg/kg.

Consider `CC(C)c1ccc2nc(C(F)(F)F)c(C(=O)Nc3nccs3)c(O)c2c1`, for which the ED50 result in the test on Rattus norvegicus [6] was “inactive”. Moreover, the ED50 with Mus musculus [2] is over 100 mg/kg.

In the case of `O=C(Nc1nccs1)c1c(CO)nc2c(C(F)(F)F)cccc2c1O`, the ED50 entry with Mus musculus [7] and in the test with Rattus norvegicus [8] was “inactive” each time.

Turning to `CC(Cl)(Cl)c1nc2c(C(F)(F)F)cccc2c(O)c1C(=O)Nc1nccs1`, the ED50 result in the test with Mus musculus [9] was “inactive”.

As for `O=C(Nc1nccs1)c1c(C(Cl)Cl)nc2c(C(F)(F)F)cccc2c1O`, on Cyclooxygenase, the IC50 was 1.8 µM. Further, the results for the ED50 in the test with Rattus norvegicus [3] and in the test with Mus musculus [2] were 48 mg/kg and 1.1 mg/kg, respectively. This molecule also showed an ED40 with Rattus norvegicus [10] of over 100 mg/kg. In test [11], this molecule gave a negative logarithm of the IC50 (pIC50) of 5.70. Further, the ED100 in the test with Rattus norvegicus [12] was over 500 mg/kg; in the test on Rattus norvegicus [13], 270 mg/kg.

As for `Cn1ccnc1NC(=O)c1c(C(F)(F)F)nc2c(C(F)(F)F)cccc2c1O`, the ED50 entry in the test on Mus musculus [14] and with Rattus norvegicus [6] was “inactive” throughout.

As to `CCC(OC(C)=O)c1nc2c(C(F)(F)F)cccc2c(O)c1C(=O)Nc1nccs1` (stereo not drawn), the ED50 with Rattus norvegicus [3] is 4 mg/kg. In addition, the ED50 result in the test on Mus musculus [4] was “inactive”.

Consider `CCC(=O)OC(CC)c1nc2c(C(F)(F)F)cccc2c(O)c1C(=O)Nc1ccccn1` (stereo not drawn), for which, in the test on Rattus norvegicus [3], the ED50 is over 5 mg/kg. Moreover, in the test with Mus musculus [15], the ED50 entry was “inactive”.

As to `CC(=O)OC(c1nc2c(C(F)(F)F)cccc2c(O)c1C(=O)Nc1ccccn1)C(C)C` (stereo not drawn), the ED50 in the test on Rattus norvegicus [3] is at least 5 mg/kg. For the same molecule, the ED50 entry in the test on Mus musculus [15] was “inactive”.
